Assay results published in ChEMBL document CHEMBL5325402, “Exploration of novel hexahydropyrrolo[1,2-e]imidazol-1-one derivatives as antiviral agents against ZIKV and USUV” (Eur J Med Chem, 2023).
≈ marks a conversion by molar mass, not a printed value. Calls of active or inactive are those of the source. The rule behind the calls is not given here.

Assays:
Usutu virus [1] = assay: Antiviral activity against USUV 3345 isolate Arb276 infected in African green monkey Vero cells assessed as viral growth inhibition at 0.13 to 100 uM pretreated with cells 2 hrs prior to viral infection by time of addition assay; type: functional, organism-based; details: dose 0.13-100 µM
Method in brief: (§1)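 Time-of-addition assay in Vero. Serial dilutions (100 to 0.13 μM) were added to cells 24 h or 2 h before infection, during the 2 h infection, or post-infection for 24 h (USUV) or 30 h (ZIKV). Cells were fixed in cold acetone-methanol (50:50) and infected cells detected by indirect immunostaining. EC50/EC90 came from variable-slope sigmoidal fits; mean of three independent experiments.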

Usutu virus [2] = assay: Antiviral activity against USUV 3345 isolate Arb276 infected in human Huh-7 cells assessed as reduction in viral replication pretreated with virus for 1 hr followed by infection of cells with compound treated-virus for 20 hrs by focus reduction assay; type: functional, organism-based; details: Usutu virus, 3345, Huh-7; for EC90: time 21 hrs
Method in brief: (§2)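 Dose-response: serial dilutions (100 to 0.13 μM) preincubated 1 h at 37 °C with virus (MOI 0.02), then added to cells for 20 h (USUV) or 30 h (ZIKV) in 2% FBS DMEM. Cells per well: Vero 1.2 × 10^4, A549 1.3 × 10^4, Huh7 1.6 × 10^4. Foci immunostained and counted. EC50/EC90 fitted by variable-slope sigmoidal curve, mean of three independent experiments.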

[3] = Cytotoxicity against African green monkey Vero cells infected with ZIKV MR766 pretreated with virus for 1 hr followed by infection of cells with compound treated-virus for 30 hrs by MTS assay; type: toxicity, cell-based; details: chlorocebus sabaeus
Method in brief: (§3)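 MTS viability assay. Cells were treated under the same conditions as the antiviral assays. Absorbance was expressed as % of medium-only cells, and CC50 was derived from the curve. Seeding densities were 1.2 × 10^4/well for Vero, 1.3 × 10^4/well for A549 and 1.6 × 10^4/well for Huh7. DMEM with 2% FBS.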

[4] = Selectivity index, ratio of CC50 for African green monkey Vero cells infected with ZIKV MR766 to EC50 for ZIKV MR766 infected in African green monkey Vero cells; type: toxicity, cell-based; details: read-out: Ratio CC50/EC50
[5] = Selectivity ratio of EC50 for antiviral activity against ZIKV MR766 infected in African green monkey Vero cells pretreated with cells 24 hrs prior to viral infection to EC50 for antiviral activity against ZIKV MR766 infected in African green monkey Vero cells treated immediately after viral infection for 30 hrs; type: functional, Zika virus
Method in brief: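 Time of addition: serial dilutions (100 to 0.13 μM) put on cells either 24 h before infection or after infection for 30 h (ZIKV). Infected cells fixed in acetone-methanol and immunostained. EC50 computed for each treatment condition by sigmoidal fit; the ratio compares the two EC50s.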

Usutu virus [6] = assay: Antiviral activity against USUV 3345 isolate Arb276 infected in human A549 cells assessed as reduction in viral replication pretreated with virus for 1 hr followed by infection of cells with compound treated-virus for 20 hrs by focus reduction assay; type: functional, organism-based; details: Usutu virus, 3345, A549; for EC90: time 21 hrs; method in brief: as §2
Zika virus [7] = assay: Antiviral activity against ZIKV MR766 infected in African green monkey Vero cells assessed as reduction in plaque formation pretreated with virus for 1 hr followed by infection of cells with compound treated-virus for 2 hrs and further treatment of compound for 72 hrs by crystal violet staining based assay; type: functional, organism-based; details: time 75.0 hrs
Method in brief: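 Plaque reduction assay. Vero cells were seeded 6 × 10^4/well. ZIKV (MOI 0.005) was preincubated with serial compound dilutions for 1 h at 37 °C, then adsorbed on cells for 2 h. After two washes, cells were overlaid with 1.2% methylcellulose in DMEM for 72 h, then fixed and stained with 0.1% crystal violet for 30 min. Plaques counted; EC50/EC90 from variable-slope sigmoidal fits.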

[8] = Cytotoxicity against human Huh-7 cells infected with ZIKV MR766 pretreated with virus for 1 hr followed by infection of cells with compound treated-virus for 30 hrs by MTS assay; type: toxicity, cell-based; method in brief: as §3
Zika virus [9] = assay: Antiviral activity against ZIKV MR766 infected in African green monkey Vero cells assessed as viral growth inhibition at 0.13 to 100 uM treated immediately after viral infection for 2 hrs by time of addition assay; type: functional, organism-based; details: dose 0.13-100 µM, in the assay text read “during viral infection” for “immediately after viral infection”; method in brief: as §1
Zika virus [10] = assay: Antiviral activity against ZIKV MR766 infected in African green monkey Vero cells assessed as reduction in viral replication pretreated with virus for 1 hr followed by infection of cells with compound treated-virus for 30 hrs by focus reduction assay; type: functional, organism-based; details: for EC90: time 31 hrs
Zika virus [11] = assay: Antiviral activity against ZIKV MR766 infected in African green monkey Vero cells assessed as viral growth inhibition at 0.13 to 100 uM treated immediately after viral infection for 30 hrs by time of addition assay; type: functional, organism-based; details: dose 0.13-100 µM; method in brief: as §1
[12] = Selectivity index, ratio of CC50 for African green monkey Vero cells infected with USUV 3345 isolate Arb276 to EC50 for USUV 3345 isolate Arb276 infected in African green monkey Vero cells; type: toxicity, cell-based; details: read-out: Ratio CC50/EC50
Zika virus [13] = assay: Antiviral activity against ZIKV MR766 infected in human Huh-7 cells assessed as reduction in viral replication pretreated with virus for 1 hr followed by infection of cells with compound treated-virus for 30 hrs by focus reduction assay; type: functional, organism-based; details: for EC50: MR766, Huh-7; for EC90: MR766, Huh-7, time 31 hrs; method in brief: as §2
[14] = Cytotoxicity against human A549 cells infected with ZIKV MR766 pretreated with virus for 1 hr followed by infection of cells with compound treated-virus for 30 hrs by MTS assay; type: toxicity, cell-based; method in brief: as §3
Usutu virus [15] = assay: Antiviral activity against USUV 3345 isolate Arb276 infected in African green monkey Vero cells assessed as viral growth inhibition at 0.13 to 100 uM treated immediately after viral infection for 24 hrs by time of addition assay; type: functional, organism-based; details: dose 0.13-100 µM; method in brief: as §1
Usutu virus [16] = assay: Antiviral activity against USUV 3345 isolate Arb276 infected in African green monkey Vero cells assessed as viral growth inhibition at 0.13 to 100 uM treated immediately after viral infection for 2 hrs by time of addition assay; type: functional, organism-based; details: dose 0.13-100 µM, in the assay text read “during viral infection” for “immediately after viral infection”; method in brief: as §1
Usutu virus [17] = assay: Antiviral activity against USUV 3345 isolate Arb276 infected in African green monkey Vero cells assessed as viral growth inhibition at 0.13 to 100 uM pretreated with cells 24 hrs prior to viral infection by time of addition assay; type: functional, organism-based; details: dose 0.13-100 µM; method in brief: as §1
[18] = Solubility in i-propanol at 25 degreeC; type: physicochemical
Zika virus [19] = assay: Antiviral activity against ZIKV MR766 infected in human A549 cells assessed as reduction in viral replication pretreated with virus for 1 hr followed by infection of cells with compound treated-virus for 30 hrs by focus reduction assay; type: functional, organism-based; details: for EC90: time 31 hrs; method in brief: as §2
[20] = Aqueous solubility in deionized water containing 1.38% DMSO; type: physicochemical
Usutu virus [21] = assay: Antiviral activity against USUV 3345 isolate Arb276 infected in African green monkey Vero cells assessed as viral growth inhibition at 11 to 100 uM pretreated with virus for 1 hr followed by infection of cells with compound treated-virus for 20 hrs by focus reduction assay relative to control; type: functional; details: dose 11-100 µM, time 21 hrs
Method in brief: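 Virus (MOI 0.02) preincubated with compound 1 h at 37 °C, then mixture put on Vero cells (1.2 × 10^4/well, seeded the day before) in DMEM with 2% FBS for 30 h (ZIKV) or 20 h (USUV) at 37 °C. Fixed in cold acetone-methanol, foci immunostained with anti-flavivirus E 4G2 antibody and counted. % infection is relative to DMSO-treated wells. Screen used 100, 33 and 11 μM.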

[22] = Solubility in DMSO at 25 degreeC; type: physicochemical

Row | Compound | Activity (Usutu virus [1]) | EC50 (Usutu virus [2]) [µM] | EC90 (Usutu virus [2]) [µM] | CC50 at 31 h [3] [µM] | selectivity ratio [4] | Ratio EC50 [5] | EC50 (Usutu virus [6]) [µM] | EC90 (Usutu virus [6]) [µM] | Activity (Zika virus [7]) | CC50 at 31 h [8] [µM] | Activity (Zika virus [9]) | EC50 (Zika virus [10]) [µM] | EC90 (Zika virus [10]) [µM] | Activity (Zika virus [11]) | selectivity ratio [12] | EC50 (Zika virus [13]) [nM] | EC90 (Zika virus [13]) [µM] | CC50 at 31 h [14] [µM] | Activity (Usutu virus [15]) | Activity (Usutu virus [16]) | further results
1 | O=C1[C@@H]2CCCN2[C@@H](c2ccc([C@H]3C[C@@H](O)[C@@H](CO)O3)cc2)N1c1ccc([N+](=O)[O-])cc1 | inactive | 3.91 | 5.77 | > 500 | > 63 | 5 | 6.42 | 12 | Active | > 500 | inactive | 7.96 | 12.3 | Active | > 198 | 2260 | 4.26 | > 500 | Active | inactive | Activity (Usutu virus [17]): Active; solubility [18]: 7320 µg/mL (≈ 16.7 mM); EC50 (Zika virus [19]): 3.95 µM; EC90 (Zika virus [19]): 10.9 µM; solubility [20]: > 947 µg/mL; inhibition (INH) (Usutu virus [21]): 100%; solubility [22]: 96 mg/mL (≈ 218 mM)
2 | O=C1C[C@H](c2ccc([C@H]3N(c4ccc([N+](=O)[O-])cc4)C(=O)[C@@H]4CCCN43)cc2)O[C@@H]1CO | inactive | 4 | 6.28 | > 500 | > 51 | 5 | 6.82 | 15.2 | Active | > 500 | inactive | 9.73 | 15.4 | Active | > 181 | 2360 | 4.19 | > 500 | Active | inactive | Activity (Usutu virus [17]): Active; solubility [18]: 8570 µg/mL (≈ 19.6 mM); EC50 (Zika virus [19]): 3.8 µM; EC90 (Zika virus [19]): 10.2 µM; solubility [20]: > 897 µg/mL; inhibition (INH) (Usutu virus [21]): 100%; solubility [22]: 130 mg/mL (≈ 297 mM)
